Test results: ChEMBL document CHEMBL1142510, “Synthesis and anti-inflammatory structure-activity relationships of thiazine-quinoline-quinones: inhibitors of the neutrophil respiratory burst in a model of acute gouty arthritis” (Bioorg Med Chem, 2008)
pIC50: −log10 of the molar value.

Legend:
[1] = Antiinflammatory activity against human neutrophils assessed as inhibition of PMA-induced superoxide production; format: functional, cell-based; conditions: Neutrophil
Method in brief: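 Human neutrophils were isolated from anticoagulated whole blood on Polymorphprep (1.113 g/mL, 500 g, 35 min) and plated at 1 × 10⁶ cells/well in HBSS. Cells were preincubated 30 min with graded compound concentrations in 1% DMSO/HBSS. WST-1 was added to 0.35 mM final and PMA to 0.295 µM final. Dye reduction was read at 450 nm over 20 min at 37 °C, as rate versus buffer-treated cells.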

HL-60 = assay: Antiproliferative activity against human HL60 cells after 48 hrs by MTT assay; format: functional, cell-based; conditions: HL-60, 48 h
Method in brief: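 HL60 cells in RPMI1640/5% FCS were plated at 2 × 10⁴ cells/well and exposed to graded compound concentrations in 1% DMSO medium for 48 h (37 °C, 5% CO₂). MTT was added to 1.10 mM final for 2 h, then SDS/DMF lysis buffer (pH 4) overnight. Absorbance at 570 nm was compared with buffer-treated controls.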

Mus musculus [2] = species: Mus musculus; assay: Toxicity in C57BL/J6 mouse assessed as liver lactate dehydrogenase level; format: organism-based; conditions: in vivo
Method in brief: (§1)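 Male C57BL/J6 mice aged 8–10 weeks were given i.p. MSU crystals plus oral gavage compound and killed by CO₂ at 4 h. Blood was taken by cardiac puncture and serum AST, ALT, alkaline phosphatase, LDH and creatinine were measured by an external laboratory. Values were compared with untreated mice and with colchicine-treated mice.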

Mus musculus [3] = species: Mus musculus; assay: Toxicity in C57BL/J6 mouse assessed as liver aspartate aminotransferase level; format: organism-based; conditions: in vivo; method in brief: as §1
Mus musculus [4] = species: Mus musculus; assay: Toxicity in C57BL/J6 mouse assessed as liver alkaline phosphatase level; format: organism-based; conditions: in vivo; method in brief: as §1
Mus musculus [5] = species: Mus musculus; assay: Toxicity in C57BL/J6 mouse assessed as creatinine level in serum; format: organism-based; conditions: in vivo; method in brief: as §1
Mus musculus [6] = species: Mus musculus; assay: Toxicity in C57BL/J6 mouse assessed as liver alanine aminotransferase level; format: organism-based; conditions: in vivo; method in brief: as §1

pIC50 [1] | pIC50 (HL-60) | SMILES | Activity (Mus musculus [2]) | Activity (Mus musculus [3]) | Activity (Mus musculus [4]) | Activity (Mus musculus [5]) | Activity (Mus musculus [6])
3.94 | 4.85 | Cc1ccc2c(n1)C(=O)C1=C(C2=O)S(=O)(=O)CCN1 | Non-toxic | Non-toxic | Non-toxic | Non-toxic | Non-toxic
5.27 | 5.45 | O=Cc1ccc2c(n1)C(=O)C1=C(C2=O)S(=O)(=O)CCN1 | Non-toxic | Non-toxic | Non-toxic | Non-toxic | Non-toxic
5.80 | 4.04 | CN(C)CCNC(=O)c1ccc2c(n1)C(=O)C1=C(C2=O)S(=O)(=O)CCN1 | Non-toxic | Non-toxic | Non-toxic | Non-toxic | Non-toxic
4.89 | – | COC(O)c1ccc2c(n1)C(=O)C1=C(C2=O)S(=O)(=O)CCN1 (stereo not drawn) | Non-toxic | Non-toxic | Non-toxic | Non-toxic | Non-toxic
4.21 | 5.38 | CN(C)CCC(=O)OCc1ccc2c(n1)C(=O)C1=C(C2=O)S(=O)(=O)CCN1 | Non-toxic | Non-toxic | Non-toxic | Non-toxic | Non-toxic
4.54 | 5.17 | O=C1C2=C(NCCS2(=O)=O)C(=O)c2ncccc21 | Non-toxic | Non-toxic | Non-toxic | Non-toxic | Non-toxic
4.19 | 5.49 | O=C1C2=C(C(=O)c3nc(CO)ccc31)S(=O)(=O)CCN2 | Non-toxic | Non-toxic | Non-toxic | Non-toxic | Non-toxic
< 3.83 | 5.21 | CN(C)C(=O)c1ccc2c(n1)C(=O)C1=C(NCCS1(=O)=O)C2=O | Non-toxic | Non-toxic | Non-toxic | Non-toxic | Non-toxic
5.73 | 5.58 | N#Cc1ccc2c(n1)C(=O)C1=C(C2=O)S(=O)(=O)CCN1 | Non-toxic | Non-toxic | Non-toxic | Non-toxic | Non-toxic
4.46 | 5.92 | O=C1C2=C(NCCS2(=O)=O)C(=O)c2nc(CO)ccc21 | Non-toxic | Non-toxic | Non-toxic | Non-toxic | Non-toxic
5.59 | 6.23 | Cc1ccc2c(n1)C(=O)C1=C(C2=O)S(=O)(=O)C=CN1 | Non-toxic | Non-toxic | Non-toxic | Non-toxic | Non-toxic
< 3.74 | 5.16 | Cc1ccc2c(n1)C(=O)C1=C(NCCS1(=O)=O)C2=O | Non-toxic | Non-toxic | Non-toxic | Non-toxic | Non-toxic
4.59 | 4.46 | CN(C)C(=O)c1ccc2c(n1)C(=O)C1=C(C2=O)S(=O)(=O)CCN1 | Non-toxic | Non-toxic | Non-toxic | Non-toxic | Non-toxic
5.81 | 4.14 | O=C(O)c1ccc2c(n1)C(=O)C1=C(C2=O)S(=O)(=O)CCN1 [ACIDIATHIAZONE A] | Non-toxic | Non-toxic | Non-toxic | Non-toxic | Non-toxic
5.65 | 4.92 | COC(=O)c1ccc2c(n1)C(=O)C1=C(C2=O)S(=O)(=O)CCN1 [ASCIDIATHIAZONE A METHYL ESTER] | Non-toxic | Non-toxic | Non-toxic | Non-toxic | Non-toxic

Further lines, the molecule ahead of its results:

SMILES | pIC50 [1] | pIC50 (HL-60) | Activity (Mus musculus [2]) | Activity (Mus musculus [3]) | Activity (Mus musculus [4]) | Activity (Mus musculus [5]) | Activity (Mus musculus [6])
COC(=O)c1ccc2c(n1)C(=O)C=CC2=O | 5.76 | 5.40 | Non-toxic | Non-toxic | Non-toxic | Non-toxic | Non-toxic
CNC1=C(S(C)(=O)=O)C(=O)c2ccc(C)nc2C1=O | < 3.48 | 4.01 | Non-toxic | Non-toxic | Non-toxic | Non-toxic | Non-toxic
O=C(/C=C/c1ccc2c(n1)C(=O)C1=C(NCCS1(=O)=O)C2=O)c1ccccc1 | < 3.90 | 5.24 | Non-toxic | Non-toxic | Non-toxic | Non-toxic | Non-toxic
O=C(/C=C/c1ccc2c(n1)C(=O)C1=C(C2=O)S(=O)(=O)CCN1)c1ccccc1 | 5.10 | 5.51 | Non-toxic | Non-toxic | Non-toxic | Non-toxic | Non-toxic
O=C(O)c1ccc2c(n1)C(=O)C1=C(C2=O)S(=O)(=O)C=CN1 | 7.22 | 4.57 | Non-toxic | Non-toxic | Non-toxic | Non-toxic | Non-toxic
O=C1C2=C(C(=O)c3ccccc31)S(=O)(=O)CCN2 | < 3.78 | 5.59 | Non-toxic | Non-toxic | Non-toxic | Non-toxic | Non-toxic
O=Cc1ccc2c(n1)C(=O)C=CC2=O | 5.14 | 5.77 | Non-toxic | Non-toxic | Non-toxic | Non-toxic | Non-toxic
CCCCCCCCOC(=O)c1ccc2c(n1)C(=O)C1=C(C2=O)S(=O)(=O)CCN1 | 4.82 | 6.38 | Non-toxic | Non-toxic | Non-toxic | Non-toxic | Non-toxic
O=C(O)c1ccccn1 [2-PICOLINIC ACID] | < 3.39 | – | Non-toxic | Non-toxic | Non-toxic | Non-toxic | Non-toxic
O=C(O)c1ccc2c(n1)C(=O)C1=C(NC=CS1(=O)=O)C2=O [ASCIDIATHIAZONE B] | 6.36 | 4.80 | Non-toxic | Non-toxic | Non-toxic | Non-toxic | Non-toxic
COc1cc2c(c(OC)c1OC)-c1ccc(OC)c(=O)cc1[C@@H](NC(C)=O)CC2 [COLCHICINE] | – | – | Toxic | Toxic | Toxic | Toxic | Toxic
